Source: PubChem BioAssay
Shown are actives, neighbours in structure and some others; about 2.2% of the full set was active somewhere.
FLuc inhib CS: firefly luciferase enzyme inhibitors, primary screen, artefact control for luciferase-based inhibitor screens, biochemical, luminescence, ATPLite; Luciferin 4-monooxygenase (Photinus pyralis), P08659; 10 min; inhibition, % at 10 µM; 200,000 tested, 1.5% active; AID 1006, 2008;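 active means inhibition above about 50% when tested at 10 µM, limit read from the data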
Target sequence (P08659 whole entry, looked up): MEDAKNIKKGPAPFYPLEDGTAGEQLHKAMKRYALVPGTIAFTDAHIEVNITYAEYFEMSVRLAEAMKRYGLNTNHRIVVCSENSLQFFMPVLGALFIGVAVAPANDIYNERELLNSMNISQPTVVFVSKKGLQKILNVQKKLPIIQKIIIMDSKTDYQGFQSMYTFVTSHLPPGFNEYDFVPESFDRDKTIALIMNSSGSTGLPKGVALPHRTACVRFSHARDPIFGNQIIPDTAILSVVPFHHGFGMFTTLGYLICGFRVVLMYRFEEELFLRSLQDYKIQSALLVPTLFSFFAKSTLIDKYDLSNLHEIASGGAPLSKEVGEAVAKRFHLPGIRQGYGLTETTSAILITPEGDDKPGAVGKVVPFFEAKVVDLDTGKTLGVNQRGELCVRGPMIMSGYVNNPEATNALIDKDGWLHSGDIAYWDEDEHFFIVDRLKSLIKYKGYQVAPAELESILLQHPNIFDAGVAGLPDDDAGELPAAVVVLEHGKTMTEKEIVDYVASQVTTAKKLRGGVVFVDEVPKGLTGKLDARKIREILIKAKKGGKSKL
STAT3 inh: IL-6 driven STAT3 reporter inhibitors, primary screen, U3A cells, luciferase, luminescence, MLSCN library; 190,000 tested, 0.89% active; inhibition, % at 5.5 µM; IL-6 STAT3-luciferase reporter; host cell line lacks STAT1;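 active means inhibition above the mean inhibition across all screened compounds plus 3 SD, cut at about 44% in these data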;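 further: 0% = DMSO only wells and 100% = 100 µM nifuroxazide control wells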
C8 TRAIL sens: viability loss with TRAIL in NB7+C8 cells, primary screen, TRAIL sensitizer project, cell-based, ATPlite luminescence | inhibition (viability loss, TRAIL sensitization), % at 10 µM | 360,000 tested, 1% active | AID 624354, 2012;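 active means compounds causing at least 50% loss of cell viability in the single-dose screen, relative to plate controls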
PPC-1+TRAIL kill: compounds killing PPC-1 cancer cells with TRAIL present, primary screen, TRAIL potentiator project, ATPLite luminescence, uHTS; 220,000 tested, 0.41% active; PPC-1 cells + TRAIL, ATPLite viability luminescence; cell killing (% activity), % at 4 µM or 5 µM;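 active means cell killing above 50% in the first pass at 4 µM, then a duplicate retest at 5 µM averaging 50% or more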;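 further: plate controls were cells with TRAIL plus DMSO for no effect and medium-only wells lacking cells for full effect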
FLuc stim CS: FLuc activators, initial screening, artefact control for FLuc-dependent activation tests, biochemical, ATPlite luminescence | ATPlite luciferase biochemical, 10 min; 0 = ATP-free wells, 1 = DMSO control | 200,000 tested, under 10 active | Luciferin 4-monooxygenase (Photinus pyralis), P08659 | activation factor at 10 µM;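 active means luciferase activation factor, scaled between plate controls, of at least 2 with compound at 10 µM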
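Assay system: Luciferase/luciferin reagent mix; Medium: PBS as buffer for the ATP substrate; Dosing: test compounds dosed from 2 mM stocks in 100% DMSO; Times: 10 min, room temperature; Signal: luminescence from luciferase reaction; Read-out: luciferase activation; Controls: No-ATP low control, compound-free enzyme-plus-ATP high control.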
HSP90 inh: HSP90 inhibitors, primary screen, cell lysate, luminescence; AID 1789, 2009; Heat shock protein HSP 90 (rabbit reticulocyte lysate; luciferase refolding); inhibition, % at 5.6 µM; Rabbit reticulocyte lysate, luciferase refolding luminescence, 3 h; 290,000 tested, 0.91% active;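 active means inhibition above the screen-wide mean plus 3 SD, computed separately per campaign, cut at about 16% in these data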;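 further: 0% = DMSO wells and 100% = 60 µM geldanamycin wells; inhibitors lower the luminescence because luciferase stays unfolded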
PPC1 cytotox: cytotoxicity in PPC-1 cells, confirmation, cytotoxicity control for TRAIL apoptosis potentiator project, cell-based, ATP content luminescence. shares compounds with PPC-1+TRAIL kill. PPC-1 viability, ATPlite luminescence, overnight. cytotoxicity, % at 5 µM. 1,200 tested, 50% active. AID 1447, 2008;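 active means reconfirmed compounds whose average cytotoxicity reaches 50% or more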;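 further: 0% = DMSO-treated cells and 100% = wells holding medium but no cells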
Active calls of the source: *.

For COc1ccc(NC(=O)c2cc([N+](=O)[O-])ccc2O)cc1 the results were FLuc inhib CS 96*, STAT3 inh 105*, C8 TRAIL sens 91*, PPC-1+TRAIL kill 75*, FLuc stim CS 0, HSP90 inh 81* and PPC1 cytotox 77*.
Screening O=C(N/N=C/c1cccc2cccnc12)c1ccccc1O returned C8 TRAIL sens 41, PPC-1+TRAIL kill 33, HSP90 inh 3 and PPC1 cytotox 19.
O=C(NCCO)c1ccc2c3n(nc2c1)-c1ccccc1CO3 was read as C8 TRAIL sens 70*, PPC-1+TRAIL kill 71* and PPC1 cytotox 70*.
`CC(C)c1cc(C(=O)O)c2cnn(C(C)C)c2n1` gave C8 TRAIL sens 14, PPC-1+TRAIL kill -5 and HSP90 inh 2.
For COc1cccc(N=c2oc3ccc(OC)cc3cc2-c2nc3ccccc3[nH]2)c1 the results were FLuc inhib CS 13, STAT3 inh -56, C8 TRAIL sens 63*, PPC-1+TRAIL kill 9, FLuc stim CS 0.9, HSP90 inh -1 and PPC1 cytotox 26.
CC(=O)Nc1ccc(NC2=C(Cl)C(=O)c3ccccc3C2=O)cc1 was read as FLuc inhib CS 5, STAT3 inh -8, PPC-1+TRAIL kill 16, FLuc stim CS 0.9 and HSP90 inh -4.
Screening CCn1nnc(NC(=O)c2ccc(C(C)(C)C)cc2)n1 returned FLuc inhib CS 82*, STAT3 inh 25, C8 TRAIL sens 78*, PPC-1+TRAIL kill 57*, FLuc stim CS 0.2, HSP90 inh 5 and PPC1 cytotox 42.
Screening CCn1c2ccccc2c2cc(NC(=O)N3CCOCC3)ccc21 returned FLuc inhib CS 4, STAT3 inh -10, C8 TRAIL sens -14, PPC-1+TRAIL kill 10, FLuc stim CS 1, HSP90 inh 0 and PPC1 cytotox 4.
`COc1ccc(C2CC(c3cccs3)=NN2C(=O)CSC2=NN3CCCC(=O)N=C3S2)cc1` (stereo unspecified) gave FLuc inhib CS -7, STAT3 inh 6, C8 TRAIL sens 27, PPC-1+TRAIL kill 14, FLuc stim CS 1.1 and HSP90 inh 1.
Screening COc1ccc(NS(=O)(=O)c2ccc3c(c2)NC(=O)CC(=O)N3)cc1OC returned C8 TRAIL sens 10 and HSP90 inh -3.
`Cc1ccc(C(=O)Nc2ccc3c(c2)OCCO3)o1` gave FLuc inhib CS 84*, STAT3 inh 20, C8 TRAIL sens 54*, PPC-1+TRAIL kill 62*, FLuc stim CS 0.2, HSP90 inh 5 and PPC1 cytotox 59*.
`Cc1ccc(-c2nc(-c3ccncc3)no2)cc1Cl` gave C8 TRAIL sens 1 and HSP90 inh 1.
For CCC(=O)Nc1cnc(NC(=O)c2cccc(F)c2)cc1C the results were FLuc inhib CS 16, STAT3 inh 3, C8 TRAIL sens 3, PPC-1+TRAIL kill -2, FLuc stim CS 0.8, HSP90 inh 13 and PPC1 cytotox 12.
Cc1ccc(SCc2cn3ccccc3n2)cc1 was read as C8 TRAIL sens 21, PPC-1+TRAIL kill 23 and HSP90 inh 5.
COc1ccc(NC(=O)CN(C)C(=O)Cc2ccc(-c3ccccc3)cc2)cc1 was read as C8 TRAIL sens -18.
Cc1ccccc1C(=O)OCC(=O)NCC1COc2ccccc2O1 (stereo unspecified) was read as C8 TRAIL sens -7.
Screening O=C(COC(=O)c1ccc(Br)cc1)NCCc1ccccc1 returned FLuc inhib CS -9, STAT3 inh -4, C8 TRAIL sens 29, PPC-1+TRAIL kill 16, FLuc stim CS 1.1 and HSP90 inh 1.
Screening CCCCc1c(-c2cccc(Br)c2)ncn1CCc1ccccc1OC returned C8 TRAIL sens 31.
For C/C(=N/NC(=O)c1ccoc1C)c1cccc(NC(=O)C2CC2)c1 the results were FLuc inhib CS 8, STAT3 inh -11, C8 TRAIL sens -4, PPC-1+TRAIL kill 34, FLuc stim CS 0.9 and HSP90 inh -1.
`COc1cc(OC)cc(-c2cc3nc(C)c(CCC(=O)NC(C)CCc4ccco4)c(C)n3n2)c1` (stereo unspecified) gave FLuc inhib CS -6, STAT3 inh 4, C8 TRAIL sens -7, PPC-1+TRAIL kill -15, FLuc stim CS 1.1 and HSP90 inh -1.
`Cc1cc(S(=O)(=O)NC2CC(C)(C)NC(C)(C)C2)c(Cl)cc1Cl` gave C8 TRAIL sens -4 and HSP90 inh 3.
For CCCC(C)NC(=O)COc1ccc(S(=O)(=O)c2ccc(OCC(=O)NC(C)CCC)cc2)cc1 (stereo unspecified) the results were FLuc inhib CS -1, STAT3 inh -6, C8 TRAIL sens -12, PPC-1+TRAIL kill 27, FLuc stim CS 1 and HSP90 inh 0.
COC(=O)c1cc2c(N)c(C(=O)c3ccccc3)sc2nc1C(OC)OC was read as C8 TRAIL sens 34, PPC-1+TRAIL kill 11 and HSP90 inh 5.
For Cc1ccc(C(=O)Nc2ncc3c(Cl)cccc3n2)cc1 the results were FLuc inhib CS 94*, STAT3 inh 63*, C8 TRAIL sens 83*, PPC-1+TRAIL kill 74*, FLuc stim CS 0.1, HSP90 inh 2 and PPC1 cytotox 67*.
For CCc1ccc(NC(=S)Nc2cccc3cnccc23)cc1 the results were FLuc inhib CS 2, STAT3 inh -25, C8 TRAIL sens 7, PPC-1+TRAIL kill -3, FLuc stim CS 1, HSP90 inh 4 and PPC1 cytotox -6.
O=C(NCC1CC1)c1ccc2c3n(nc2c1)-c1ccccc1CO3 was read as C8 TRAIL sens 83*, PPC-1+TRAIL kill 80* and PPC1 cytotox 76*.
Screening Cc1cc(C(=O)Nc2ccc3c(c2)OCCO3)co1 returned FLuc inhib CS 75*, STAT3 inh 8, C8 TRAIL sens 48, PPC-1+TRAIL kill 44, FLuc stim CS 0.2, HSP90 inh 10 and PPC1 cytotox 40.
